{"source": "paper PMC368434", "about": "(BMC Gastroenterology, 2004)", "key": {"[1]": {"biological_target": "pig gastric microsomal H,K-ATPase (Sus scrofa, UniProt P19156)", "sequence (P19156 2-1034 limits assumed)": "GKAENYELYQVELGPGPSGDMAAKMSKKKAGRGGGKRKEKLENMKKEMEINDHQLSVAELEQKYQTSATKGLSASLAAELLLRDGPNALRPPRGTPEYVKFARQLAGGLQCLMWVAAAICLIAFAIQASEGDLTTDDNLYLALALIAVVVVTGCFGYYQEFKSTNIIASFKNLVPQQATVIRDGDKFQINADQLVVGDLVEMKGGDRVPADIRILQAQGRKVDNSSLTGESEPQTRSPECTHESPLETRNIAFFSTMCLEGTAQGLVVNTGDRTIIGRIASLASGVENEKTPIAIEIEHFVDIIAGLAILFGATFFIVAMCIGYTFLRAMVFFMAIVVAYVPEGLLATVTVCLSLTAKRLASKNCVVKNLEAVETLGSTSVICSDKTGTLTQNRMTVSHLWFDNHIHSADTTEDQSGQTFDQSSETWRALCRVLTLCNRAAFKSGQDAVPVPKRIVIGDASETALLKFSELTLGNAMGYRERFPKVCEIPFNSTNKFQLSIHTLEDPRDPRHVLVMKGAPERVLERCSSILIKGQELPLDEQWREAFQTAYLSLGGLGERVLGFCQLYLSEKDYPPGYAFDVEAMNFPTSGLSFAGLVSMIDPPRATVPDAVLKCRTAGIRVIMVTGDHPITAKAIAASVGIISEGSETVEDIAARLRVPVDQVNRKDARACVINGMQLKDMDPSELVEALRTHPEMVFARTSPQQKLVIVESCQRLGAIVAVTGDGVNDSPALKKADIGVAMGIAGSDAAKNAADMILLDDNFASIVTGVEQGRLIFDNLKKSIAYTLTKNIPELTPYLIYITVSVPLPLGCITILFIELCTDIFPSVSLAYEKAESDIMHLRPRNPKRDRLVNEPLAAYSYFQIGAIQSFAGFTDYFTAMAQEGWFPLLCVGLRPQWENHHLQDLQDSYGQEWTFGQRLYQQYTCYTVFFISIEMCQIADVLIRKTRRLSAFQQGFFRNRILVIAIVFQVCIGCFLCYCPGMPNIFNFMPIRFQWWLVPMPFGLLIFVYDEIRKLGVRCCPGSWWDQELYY", "sequence (P18434 whole entry partner)": "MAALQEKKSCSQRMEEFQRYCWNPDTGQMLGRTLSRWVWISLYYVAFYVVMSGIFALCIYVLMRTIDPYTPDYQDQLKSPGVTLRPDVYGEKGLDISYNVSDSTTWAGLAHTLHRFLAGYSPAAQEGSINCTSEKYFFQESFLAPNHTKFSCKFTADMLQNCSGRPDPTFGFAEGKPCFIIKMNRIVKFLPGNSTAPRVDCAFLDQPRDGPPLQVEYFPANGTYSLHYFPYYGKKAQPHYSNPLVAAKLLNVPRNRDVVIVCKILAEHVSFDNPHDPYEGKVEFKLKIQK", "experiment": "H,K-ATPase assay", "format": "biochemical", "conditions": "for Attenuation of H,K-ATPase activity: non-physiological concentrations greater than 10^-7 M (up to 1 μM); for Inhibitory activity against H,K-ATPase: physiological concentrations (10^-9–10^-8 M)"}, "[2]": {"test_system": "bacteria or mammalian cells; rat bone marrow cells", "conditions": "cited from earlier work"}, "[3]": {"test_system": "IL-8 secretion by human gastric adenocarcinoma (AGS) cells", "experiment": "IL-8 secretion by AGS cells", "format": "cell-based", "conditions": "24 h, read-out: IC50, inhibition of baseline IL-8 secretion", "in_short": "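AGS cells in Ham's F-12 with 10% FBS and antibiotics (37°C, 5% CO2), passages 42–56. Seeded at 50,000 cells/100 μl/well and attached 18 hr, then exposed to test compound with or without IL-1β (1 ng/ml) for 24 hr. Medium IL-8 measured by ELISA. Solvent controls included, solvents <1% final. Triplicates, ≥3 experiments; IC50 from three-parameter logistic fit.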"}, "rat stomach and blood": {"test_system": "rat stomach and blood", "conditions": "cited from earlier work"}, "[4]": {"conditions": "14C-labeled ML 3000, rats; cited from earlier work"}, "guinea-pig ileum": {"test_system": "guinea-pig ileum", "conditions": "cited from earlier work"}, "cats": {"test_system": "cats", "conditions": "cited from earlier work"}, "dogs": {"test_system": "dogs", "conditions": "cited from earlier work"}, "gastric damage": {"test_system": "gastric damage", "conditions": "up to 100 mg/kg/d p.o., rat; cited from earlier work"}, "rat": {"test_system": "rat", "conditions": "cited from earlier work"}, "[5]": {"test_system": "rabbit gastric parietal cells", "experiment": "Acid accumulation assay", "format": "cell-based", "conditions": "up to concentrations of 10^-4 M (data not shown)"}, "gastric H,K-ATPase": {"test_system": "gastric H,K-ATPase", "conditions": "cited from earlier work; for IC50: read-out: IC50, gastric proton pump activity"}}, "data": [{"smiles": "CCCCC/C=C\\C/C=C\\C/C=C\\C/C=C\\CCCC(=O)O", "note": "[Arachidonic acid]", "values": [{"measurement": "IC50", "setting": "[1]", "result": 16.7, "unit": "µM"}]}, {"smiles": "CCCCC/C=C\\C[C@@H](O)/C=C/C=C/C=C\\[C@@H](O)CCCC(=O)O", "note": "[LTB4, leukotriene B4]", "values": [{"measurement": "Attenuation of H,K-ATPase activity", "setting": "[1]", "result": "significant attenuation"}, {"measurement": "Inhibitory activity against H,K-ATPase", "setting": "[1]", "result": "neither leukotriene showed any inhibitory activity"}]}, {"smiles": "CCCCC/C=C\\C\\C=C/C=C/C=C/[C@@H](SC[C@H](N)C(=O)NCC(=O)O)[C@@H](O)CCCC(=O)O", "note": "[LTD4, leukotriene D4]", "values": [{"measurement": "Attenuation of H,K-ATPase activity", "setting": "[1]", "result": "significant attenuation"}, {"measurement": "Inhibitory activity against H,K-ATPase", "setting": "[1]", "result": "neither leukotriene showed any inhibitory activity"}]}, {"smiles": "CC1(C)Cc2c(-c3ccccc3)c(-c3ccc(Cl)cc3)c(CC(=O)O)n2C1", "note": "[ML 3000, [2,2-dimethyl-6-(4-chlorophenyl)-7-phenyl-2,3-dihydro-1H-pyrrolizine-5-yl]-acetic acid]", "values": [{"measurement": "Genotoxicity: gene mutation frequencies in bacteria or mammalian cells, unscheduled DNA synthesis, chromosomal aberrations in rat bone marrow cells", "setting": "[2]", "result": "no effects"}, {"measurement": "IC50", "setting": "[3]", "result": 0.46, "unit": "µM"}, {"measurement": "Gastric mucosal injury", "setting": "rat stomach and blood", "result": "no gastric mucosal injury"}, {"measurement": "Leukocyte adherence in mesenteric venules", "setting": "rat stomach and blood", "result": "no effect"}, {"measurement": "Gastric prostaglandin E2 synthesis", "setting": "rat stomach and blood; rat stomach and blood", "result": "reduces"}, {"measurement": "Inhibition of gastric or blood leukotriene B4 synthesis", "setting": "rat stomach and blood; rat", "result": "not detected"}, {"measurement": "Distribution and excretion", "setting": "[4]", "result": "enterohepatic circulation and glucuronide conjugation"}, {"measurement": "Spasmogenic response", "setting": "guinea-pig ileum", "result": "weak spasmogenic response"}, {"measurement": "IC50", "setting": "[1]", "result": 16.4, "unit": "µM"}, {"measurement": "Effect of ML 3000 acidification on H,K-ATPase inhibitory profile", "setting": "[1]; ML 3000 titrated to pHs 2.0 to 7.4 for 30 min, 16.6 μM final concentration", "result": "no significant effect"}, {"measurement": "Reversibility of H,K-ATPase inhibition", "setting": "[1]; dilution from 100 μM to 3.3 μM", "result": "reversible"}, {"measurement": "Neuromuscular function", "setting": "cats", "result": "without affect"}, {"measurement": "Cardiovascular or respiratory effects", "setting": "dogs", "result": "no cardiovascular or respiratory effects"}, {"measurement": "Gastric damage", "setting": "gastric damage", "result": "no gastric damage"}, {"measurement": "Gastric damage and peristaltic disturbance", "setting": "rat; animal models", "result": "neither gastric damage nor peristaltic disturbance"}, {"measurement": "Rat locomotor activity or hexobarbital-induced sleep", "setting": "rat", "result": "did not affect"}, {"measurement": "Cardiovascular or respiratory effects", "setting": "rat; rat", "result": "no cardiovascular or respiratory effects"}, {"measurement": "Urine output", "setting": "rat; rats", "result": "small transient reduction"}]}, {"smiles": "CS(=O)(=O)Nc1ccc([N+](=O)[O-])cc1OC1CCCCC1", "note": "[NS 398]", "values": [{"measurement": "Inhibitory effect on microsomal H,K-ATPase activity", "setting": "[1]; concentrations up to 10^-4 M", "result": "without inhibitory effects"}, {"measurement": "Effect on acid accumulation by isolated rabbit parietal cells", "setting": "[5]", "result": "no effect"}]}, {"smiles": "CCCCC[C@H](O)/C=C/[C@H]1[C@H](O)CC(=O)[C@@H]1C/C=C\\CCCC(=O)O", "note": "[PGE2, prostaglandin E2]", "values": [{"measurement": "IC50", "setting": "[1]", "result": 15, "unit": "µM"}, {"measurement": "Inhibitory effect on pig gastric H,K-ATPase", "setting": "gastric H,K-ATPase; pig, previous study", "result": "no inhibitory effect"}]}, {"smiles": "CC(=O)Oc1ccccc1C(=O)O", "note": "[acetyl salicylic acid]", "values": [{"measurement": "Inhibitory effect on microsomal H,K-ATPase activity", "setting": "[1]; concentrations up to 10^-3 M", "result": "without inhibitory effects"}, {"measurement": "Effect on acid accumulation by isolated rabbit parietal cells", "setting": "[5]", "result": "no effect"}]}, {"smiles": "COc1ccc2c(c1)c(CC(=O)O)c(C)n2C(=O)c1ccc(Cl)cc1", "note": "[indomethacin]", "values": [{"measurement": "Inhibitory effect on microsomal H,K-ATPase activity", "setting": "[1]; concentrations up to 10^-4 M", "result": "without inhibitory effects"}, {"measurement": "Ki", "setting": "gastric H,K-ATPase; read-out: Ki, inhibition of gastric H,K-ATPase", "result": 670, "unit": "µM"}]}, {"smiles": "Cc1c(OCC(F)(F)F)ccnc1C[S+]([O-])c1nc2ccccc2[nH]1", "note": "(centres unmarked) [lansoprazole]", "values": [{"measurement": "IC50", "setting": "gastric H,K-ATPase", "result": 2.1, "unit": "µM"}]}, {"smiles": "COc1ccc2cc([C@H](C)C(=O)O)ccc2c1", "note": "[naproxen]", "values": [{"measurement": "Inhibitory effect on microsomal H,K-ATPase activity", "setting": "[1]; concentrations up to 10^-4 M", "result": "without inhibitory effects"}]}, {"smiles": "COC(=O)c1cc2nc([S+]([O-])Cc3ncccc3C)[nH]c2cc1C", "note": "(centres unmarked) [picoprazole]", "values": [{"measurement": "IC50", "setting": "gastric H,K-ATPase", "result": 2, "unit": "µM"}]}, {"smiles": "COCCCOc1ccnc(C[S+]([O-])c2nc3ccccc3[nH]2)c1C", "note": "(centres unmarked) [rabeprazole]", "values": [{"measurement": "IC50", "setting": "gastric H,K-ATPase", "result": 0.072, "unit": "µM"}]}]}
